Compounds with a hit are over-represented: about 1.8% of the library has one in this group of screens.
M5 ag: agonists of human muscarinic M5 receptor (CHRM5); P08912; CHO-K1 hM5 cells, Fluo-8 calcium fluorescence; 0% DMSO wells, 100% maximal acetylcholine response; activation, % at 3 µM; actives 0.19% (n = 360,000); AID 624037;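 active = activation above the run's mean over test compounds plus 3 SD, cut at about 23% in these data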;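 note: signal is peak over basal fluorescence ratio across the kinetic read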
CHRM5 PAM: potentiates acetylcholine response at human M5 receptor. P08912. CHO-K1 hM5, Fluo-8 calcium, ACh EC20 PAM; 0% = ACh EC20, 100% = ACh EC100. activation, % at 3 µM. actives 0.3% (n = 360,000);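 active = activation above the run cutoff, the mean activation of all test compounds plus 3 SD, cut at about 18% in these data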
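Assay system – human M5 receptor in CHO-K1 cells · Read-out – % activation, ACh-normalized · Technique – Fluo-8 calcium fluorescence · Dosing – single-point, 3 µM nominal · Incubation – Fluo-8 loading 80 min at 37 °C plus 30 min room temperature · Repeats – singlicate, one well per test compound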
M5 antag: CHRM5 antagonism in calcium assay; P08912; CHO-hM5 cells, Fluo-8 calcium fluorescence, ACh EC80; inhibition, % at 3 µM; actives 0.59% (n = 360,000);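 active = inhibition above a per-plate cutoff, the mean of that plate's test compounds plus 3 SD, cut at about 27% in these data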;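 note: 0% = acetylcholine EC80 with DMSO and 100% = DMSO without agonist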
CHRM4 PAM: potentiates acetylcholine response at human M4 receptor. P08173. CHO-K1 hM4/Gqi5, Fluo-8 calcium fluorescence, ACh EC20; 0% = ACh EC20, 100% = maximal ACh. activation, % at 3 µM. actives 0.4% (n = 360,000). AID 624126;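 active = activation above its plate's cutoff, the mean activation of sample wells plus 3 SD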
Target sequence (P08173 whole entry, looked up): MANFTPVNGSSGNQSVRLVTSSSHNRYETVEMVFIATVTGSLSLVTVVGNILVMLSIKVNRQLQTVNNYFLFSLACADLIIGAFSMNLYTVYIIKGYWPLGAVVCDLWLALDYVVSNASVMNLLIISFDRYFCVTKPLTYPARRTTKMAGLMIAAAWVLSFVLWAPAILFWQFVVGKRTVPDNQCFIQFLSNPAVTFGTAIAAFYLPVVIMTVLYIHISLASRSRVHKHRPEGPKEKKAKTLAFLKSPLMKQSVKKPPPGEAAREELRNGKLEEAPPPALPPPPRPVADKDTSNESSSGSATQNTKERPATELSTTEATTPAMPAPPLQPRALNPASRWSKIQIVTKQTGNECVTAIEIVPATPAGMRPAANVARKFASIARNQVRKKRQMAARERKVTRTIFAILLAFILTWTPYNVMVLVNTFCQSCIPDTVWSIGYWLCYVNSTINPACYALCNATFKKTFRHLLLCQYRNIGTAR
M4 ag: CHRM4 agonism in calcium assay | CHO-K1 hM4/Gqi5, Fluo-8 calcium fluorescence; vehicle 0%, full acetylcholine response 100% | AID 624127 | P08173 | actives 0.14% (n = 360,000) | activation, % at 3 µM;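 active = activation above the run mean over all test wells plus 3 SD, cut at about 32% in these data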;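 note: peak over basal fluorescence ratio per well then scaled between controls; 0% = DMSO wells and 100% = acetylcholine at EC100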
M4 antag: blocks acetylcholine activation of human M4 receptor; actives 0.73% (n = 360,000); CHO-hM4 cells, ACh EC80, Fluo-8 calcium fluorescence; inhibition, % at 3 µM; P08173;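 active = inhibition above its plate's cutoff, the mean inhibition of sample wells plus 3 SD, cut at about 27% in these data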;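 note: 0% = acetylcholine EC80 with DMSO and 100% = DMSO without agonist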
Starred values were filed as active, the others as inactive.

SMILES | M5 ag | CHRM5 PAM | M5 antag | CHRM4 PAM | M4 ag | M4 antag
O=C(NCCn1cc(SCc2ccc(F)cc2)c2ccccc21)c1ccccc1F | 1 | -16 | 4 | -12 | 9 | 28*
CCOc1ccccc1-c1cc(NC)ncn1 | 0 | 3 | -3 | 1 | 1 | 4
C[C@H]1CN([C@@H](C)CO)C(=O)Cc2cc(NS(=O)(=O)c3cccs3)ccc2O[C@H]1CN(C)S(=O)(=O)c1cn(C)cn1 | -5 | -3 | 1 | -14 | 3 | 32*
CN1/C(=C\P(=O)(N(C)C)N(C)C)C(C)(C)c2ccccc21 | 5 | -9 | 34* | -2 | 8 | 20
O=C(CN1CCN(C(c2ccccc2)c2ccccc2)CC1)N1CCOCC1 | -5 | -14 | 24 | -16 | 2 | 37*
O=C(Nc1nnc([C@@H]2C[C@H](O)[C@@H](CO)O2)s1)Nc1ccccc1C(F)(F)F | 1 | -2 | 0 | 13 | 1 | -16
Cc1ccc(C2CC(=O)c3cnn(-c4nc(C)cc(C)n4)c3C2)cc1 (centres undefined) | 1 | 4 | 0 | 5 | 1 | -3
Cc1ccc(Cn2c(N/N=C/c3ccncc3)nc3c2c(=O)n(C)c(=O)n3C)cc1 | -5 | 1 | 0 | -1 | 3 | -6
Cc1oc2c(CN3CCOCC3)c(O)ccc2c(=O)c1-c1ccc(Br)cc1 | -4 | -2 | -1 | -20 | 0 | 38*
Cc1ccccc1C1c2[nH]c3ccccc3c2CCN1CCCn1cccn1 (centres undefined) | -17 | -23 | 14 | -43 | 0 | 61*
CC(OC(=O)CNC(=O)c1ccc2ccccc2c1)C(=O)N(C)C1CCCCC1 (centres undefined) | 2 | -4 | 1 | 6 | 7 | -15
Cn1c(=O)cc(OCCCC(=O)Nc2cccnc2)c2ccccc21 | -2 | 13 | 3 | 21 | 2 | 37*
C(#CCN1CCCC1)CC(c1ccccc1)c1ccccc1 | -7 | -21 | 75* | -23 | 9 | 69*
CCc1ccc(C(=O)NNC(=O)c2ccc(=O)n(C)n2)cc1 | -2 | 6 | 7 | -3 | 0 | -1
Cc1c(Br)c([N+](=O)[O-])nn1CC(=O)NCC1CCCO1 (centres undefined) | -2 | -8 | 6 | 9 | 1 | -1
C#CCOCCOCCOCCNc1nc(N2CCN(C(=O)CCCCCCCCCCNC(=O)[C@@H](CCC(=O)O)n3cc(CCCCCN)nn3)CC2)nc(N2CCN(C(=O)CCCCCCCCCCNC(=O)[C@H](CO)n3cc(CCCCCN)nn3)CC2)n1 | 1 | -3 | 1 | -4 | 1 | 7
CNC(C)C(=O)NC(C(=O)N1CCCC1C(=O)Nc1ccc2[nH]ccc2c1)C(C)C (centres undefined) | -1 | 5 | -4 | 5 | 1 | -11
CCOC(=O)C(C(=O)OCC)c1cc(Br)c2noc3c2c1C(=O)c1ccccc1-3 | 6 | 3 | 33* | -6 | 8 | 54*
Cn1c(SCc2ccccc2)nc2ccsc2c1=O | 3 | -21 | 30* | -15 | 15 | 14
COc1ccccc1CC(=O)NNS(=O)(=O)c1ccccc1[N+](=O)[O-] | -3 | -12 | 3 | -1 | 0 | 2
CCOC(=O)c1c(-c2ccc(C)o2)csc1NC(=O)CN(C)CC(=O)Nc1ccc(C)cc1 | -3 | -6 | 15 | -21 | 6 | 31*
COc1cccc(N2CCN(CC(=O)Nc3ccccc3C(=O)NCCc3ccccc3)CC2)c1 | -4 | -22 | 28* | -4 | 18 | 18
CC(NC(=O)c1cc(COc2ccc3ncccc3c2)on1)c1ccc(F)cc1 (centres undefined) | -1 | -31 | 36* | -33 | 22 | 21
CC(=O)c1sc(NC(=O)C2(F)C(F)(F)C(F)(F)C(F)(F)C(F)(F)C2(F)F)nc1C | 8 | -11 | 29* | -14 | 14 | 12
CCCOc1ccc(C(=O)NC(=S)NNC(=O)c2c(-c3ccccc3)noc2C)cc1 | 19 | -16 | 16 | -9 | 32* | 10
SMILES | M5 ag | CHRM5 PAM | M5 antag | CHRM4 PAM | M4 ag | M4 antag
Cc1ccc(S(=O)(=O)N2CCCC(C(=O)N3CCN(c4ccccc4)CC3)C2)cc1 (centres undefined) | -6 | -12 | 29* | -5 | 11 | -11
CC1(C)NC(=O)N(CC(=O)OCC(=O)Nc2cccc(F)c2)C1=O | -5 | 37* | 9 | 3 | 1 | -1
CCc1nnc(NC(=O)c2ccncc2)s1 | -4 | 20* | -7 | 18* | 0 | -5
CCSc1nc(N)c(NC(=O)c2ccc(Br)o2)c(=O)[nH]1 | -3 | 1 | 6 | -3 | 1 | 8
Cc1c(CC(=O)O)c(=O)oc2c(C)c3occ(-c4ccccc4)c3cc12 | -6 | -1 | 13 | -16 | -1 | 46*
Cc1ccc(C)c(NC(=O)CCN2CCN(c3ccccc3F)CC2)c1 | -4 | -3 | 5 | -3 | 2 | -6
Cc1nnsc1C(=O)N/N=C/c1ccc(OC(F)(F)F)cc1 | 4 | 3 | 12 | 14 | 2 | 2
COc1ccc(Cn2cc(CN3CCc4onc(-c5ccccc5OC)c4C3=O)nn2)cc1 | 3 | -9 | -7 | -1 | 3 | 3
CCN(CC)CCC#CC1(O)c2ccccc2-c2ccccc21 | -22 | -33 | 87* | -16 | 0 | 73*
Cc1ccc([C@H]2C[C@@H](O)[C@H](n3cc(C4CC4)nn3)CN2Cc2cccs2)cc1 | -2 | 0 | -9 | 17* | 0 | -28
Cc1cc2c(NCCc3ccccc3)ncnc2s1 | 0 | -23 | 7 | -11 | 15 | 12
O=C(CCN=C1NS(=O)(=O)c2ccccc21)Nc1ccc(Cl)cc1F | 0 | 3 | -6 | 15 | 0 | -8
Cc1noc(NS(=O)(=O)c2ccc(NC(=O)/C=C/c3ccc(Br)cc3)cc2)c1C | 2 | 16 | -22 | 16* | 0 | -6
Cc1cccc(C)c1OCC(=O)NNC(=S)NC(=O)C1CC1 | 1 | 2 | 17 | 1 | 11 | 4
COc1ccc(C(=O)NNC(=S)NC(=O)c2cccnc2)cc1 | -3 | -9 | 15 | 0 | 0 | 2
c1cc2c(cc1CN1CCN(C3CCCCCC3)CC1)OCO2 | -8 | -14 | 9 | -16 | 0 | 46*
Nc1ccn([C@@H]2O[C@H](CNCc3ccc(OCC(=O)Nc4nccs4)cc3)[C@@H](O)[C@H]2O)c(=O)n1 | 2 | -3 | 1 | 11 | 1 | -19
COc1ccc(CC2S/C(=N/N=C/c3ccccc3O)NC2=O)cc1 (centres undefined) | 0 | 3 | 9 | 7 | 0 | 1
CC1CCc2nc3ccccc3c(C(=O)OCC(=O)NC3CCS(=O)(=O)C3)c2C1 (centres undefined) | 3 | 2 | 8 | 3 | 3 | 2
